Assays:
Type in all cases: functional
EKVX [1] = test: Growth inhibition of human EKVX cells incubated for 48 hrs by sulforhodamine B assay
Method in brief: (§1)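 NCI-60 five-dose mode: five tenfold dilutions (0.01, 0.1, 1, 10, 100 µM) are applied for 48 h to cells in RPMI 1640 with 5% FBS at 37 °C. Endpoint is TCA fixation with sulforhodamine B read at 515 nm. % growth comes from the 0 h and control absorbances. GI50 is the concentration giving a 50% reduction in net cell growth.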

COLO 205 [2] = test: Growth inhibition of human COLO205 cells incubated for 48 hrs by sulforhodamine B assay; conditions: COLO 205, 48 h; method in brief: as §1
SW-620 = test: Growth inhibition of human SW620 cells incubated for 48 hrs by sulforhodamine B assay; conditions: SW-620, 48 h
Method in brief: (§2)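 NCI-60 five-dose SRB assay. Cells were exposed for 48 h to tenfold dilutions of 0.01, 0.1, 1, 10 and 100 µM, in RPMI 1640 with 5% FBS. Plates fixed with TCA at the time of drug addition served as the time-zero reference. GI50 is the concentration giving a 50% reduction in net growth. TGI is total growth inhibition. LC50 is a net 50% loss of the initial cells.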

PC-3 = test: Growth inhibition of human PC3 cells incubated for 48 hrs by sulforhodamine B assay; conditions: PC-3, 48 h; method in brief: as §2
BT-549 [3] = test: Growth inhibition of human BT549 cells incubated for 48 hrs by sulforhodamine B assay; conditions: BT-549, 48 h; method in brief: as §1
SNB-75 = test: Cell cycle arrest in human SNB75 cells assessed as accumulation in G0/G1 phase at 2 uM incubated for 24 hrs by propidium iodide based flow cytometry (reference value: 55.62 %)
Method in brief: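 SNB-75 cells were exposed to 2 µM for 24 h at 37 °C, 5% CO2, then washed with PBS and fixed in 70% ethanol on ice for 15 min. They were stained 1 h at room temperature with 50 µg/mL propidium iodide, 0.1 mg/mL RNase A and 0.05% Triton X-100. DNA content was read by flow cytometry to give the % of cells in pre-G1, G0/G1, S and G2/M.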

SK-MEL-28 = test: Growth inhibition of human SK-MEL-28 cells assessed as cell viability at 100 uM incubated for 48 hrs by sulforhodamine B assay; conditions: SK-MEL-28, 48 h, read-out: Activity
NCI-H226 = test: Growth inhibition of human NCI-H226 cells assessed as cell viability at 100 uM incubated for 48 hrs by sulforhodamine B assay; conditions: NCI-H226, 48 h, read-out: Activity
K562 = test: Growth inhibition of human K562 cells assessed as cell viability at 100 uM incubated for 48 hrs by sulforhodamine B assay; conditions: K562, 48 h, read-out: Activity
T47D = test: Growth inhibition of human T47D cells assessed as cell viability at 1 uM incubated for 48 hrs by sulforhodamine B assay; conditions: read-out: Activity
SK-MEL-2 = test: Growth inhibition of human SK-MEL-2 cells assessed as cell viability at 1 uM incubated for 48 hrs by sulforhodamine B assay; conditions: SK-MEL-2, 48 h, read-out: Activity
U-251 = test: Growth inhibition of human U251 cells assessed as cell viability at 1 uM incubated for 48 hrs by sulforhodamine B assay; conditions: U-251, 48 h, read-out: Activity
SF-295 = test: Growth inhibition of human SF295 cells assessed as cell viability at 1 uM incubated for 48 hrs by sulforhodamine B assay; conditions: SF-295, 48 h, read-out: Activity
COLO 205 [4] = test: Growth inhibition of human COLO205 cells assessed as cell viability at 1 uM incubated for 48 hrs by sulforhodamine B assay; conditions: COLO 205, 48 h, read-out: Activity
MOLT-4 = test: Growth inhibition of human MOLT4 cells assessed as cell viability at 1 uM incubated for 48 hrs by sulforhodamine B assay; conditions: MOLT-4, 48 h, read-out: Activity
CCRF-CEM [5] = test: Growth inhibition of human CCRF-CEM cells assessed as cell viability at 1 uM incubated for 48 hrs by sulforhodamine B assay; conditions: read-out: Activity
MDA-MB-231 = test: Growth inhibition of human MDA-MB-231 cells assessed as cell viability at 0.1 uM incubated for 48 hrs by sulforhodamine B assay; conditions: MDA-MB-231, 48 h, read-out: Activity
IGROV-1 = test: Growth inhibition of human IGROV1 cells assessed as cell viability at 0.1 uM incubated for 48 hrs by sulforhodamine B assay; conditions: IGROV-1, 48 h, read-out: Activity
NCI-H23 = test: Growth inhibition of human NCI-H23 cells assessed as cell viability at 0.1 uM incubated for 48 hrs by sulforhodamine B assay; conditions: NCI-H23, 48 h, read-out: Activity
EKVX [6] = test: Growth inhibition of human EKVX cells assessed as cell viability at 0.001 uM incubated for 48 hrs by sulforhodamine B assay relative to control; conditions: read-out: Activity
CCRF-CEM [7] = test: Growth inhibition of human CCRF-CEM cells assessed as cell viability at 0.001 uM incubated for 48 hrs by sulforhodamine B assay relative to control; conditions: read-out: Activity
UO-31 = test: Growth inhibition of human UO31 cells assessed as cell viability at 100 uM incubated for 48 hrs by sulforhodamine B assay; conditions: UO-31, 48 h, read-out: Activity
BT-549 [8] = test: Growth inhibition of human BT549 cells assessed as cell viability at 100 uM incubated for 48 hrs by sulforhodamine B assay; conditions: BT-549, 48 h, read-out: Activity
[9] = read-out: LC50 (the source's name)
[10] = read-out: pLC50 (the source's name) (converted)

CC1=C(C(=O)OCc2ccccc2)C(c2ccc3c(c2)OCO3)n2c(nc3ccccc32)N1 (racemic)
GI50 (EKVX [1]; read-out: GI50): 0.69 µM
LC50 (EKVX [1]; read-out: LC50): > 100 µM
TGI (EKVX [1]; read-out: TGI): > 100 µM
GI50 (EKVX [1]; read-out: pGI50 (converted)): 0.692 µM
LC50 (EKVX [1]; read-out: pLC50 (converted)): > 100 µM
TGI (EKVX [1]; read-out: pTGI): > 100 µM
GI50 (COLO 205 [2]; read-out: GI50): 0.5 µM
LC50 (COLO 205 [2]; read-out: LC50): > 100 µM
TGI (COLO 205 [2]; read-out: TGI): > 100 µM
GI50 (COLO 205 [2]; read-out: pGI50 (converted)): 0.501 µM
LC50 (COLO 205 [2]; read-out: pLC50 (converted)): > 100 µM
TGI (COLO 205 [2]; read-out: pTGI): > 100 µM
GI50 (SW-620; read-out: GI50): 0.39 µM
LC50 (concentration causing 50% net loss of initial cells) (SW-620; read-out: LC50): > 100 µM
TGI (SW-620; read-out: TGI): > 100 µM
GI50 (SW-620; read-out: pGI50 (converted)): 0.389 µM
LC50 (concentration causing 50% net loss of initial cells) (SW-620; read-out: pLC50 (converted)): > 100 µM
TGI (SW-620; read-out: pTGI): > 100 µM
GI50 (PC-3; read-out: GI50): 0.55 µM
CC50 (PC-3; [9]): > 100 µM
TGI (PC-3; read-out: TGI): > 100 µM
GI50 (PC-3; read-out: pGI50 (converted)): 0.55 µM
CC50 (PC-3; [10]): > 100 µM
TGI (PC-3; read-out: pTGI): > 100 µM
GI50 (BT-549 [3]; read-out: GI50): 0.92 µM
CC50 (BT-549 [3]; [9]): > 100 µM
TGI (BT-549 [3]; read-out: TGI): > 100 µM
GI50 (BT-549 [3]; read-out: pGI50 (converted)): 0.912 µM
CC50 (BT-549 [3]; [10]): > 100 µM
TGI (BT-549 [3]; read-out: pTGI): > 100 µM
Activity (SNB-75): 34.52%
viability at 100 µM (SK-MEL-28): 60%
viability at 100 µM (NCI-H226): 64%
viability at 100 µM (K562): 26%
viability at 1 µM (T47D): 30%
viability at 1 µM (SK-MEL-2): 52%
viability at 1 µM (U-251): 26%
viability at 1 µM (SF-295): 16%
viability at 1 µM (COLO 205 [4]): 28%
viability at 1 µM (MOLT-4): 43%
viability at 1 µM (CCRF-CEM [5]): 19%
viability at 0.1 µM (MDA-MB-231): 98%
viability at 0.1 µM (IGROV-1): 93%
viability at 0.1 µM (NCI-H23): 92%
viability at 0.001 µM (EKVX [6]): 91%
viability at 0.001 µM (CCRF-CEM [7]): 101%
viability at 100 µM (UO-31): -7%
viability at 100 µM (BT-549 [8]): 35%

From ChEMBL document CHEMBL4406880, “Design, synthesis, and bioactivity of dihydropyrimidine derivatives as kinesin spindle protein inhibitors” (Bioorg Med Chem, 2019)
